Results taken from ChEMBL document CHEMBL4118063, “Design, synthesis and evaluation of aromatic heterocyclic derivatives as potent antifungal agents” (Eur J Med Chem, 2017).
Converted amounts (≈) assume the structure as drawn.

Assays:
Assay type in all cases: functional
Candida albicans [1] = assay: Antifungal activity against Candida albicans CPCC 400523 by broth microdilution method
Summary of the method: (§1)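 Serial twofold-style dilution in growth medium per NCCLS broth microdilution guidelines. Compounds dissolved in DMSO before dilution. Fluconazole and itraconazole served as positive controls. MIC was read as the lowest concentration that prevents visible fungal growth.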

Candida albicans [2] = assay: Antifungal activity against Candida albicans ATCC SC5314 by broth microdilution method; summary of the method: as §1
Cryptococcus neoformans = assay: Antifungal activity against Cryptococcus neoformans cgmcc 2.3161 by broth microdilution method; summary of the method: as §1
Candida tropicalis = assay: Antifungal activity against Candida tropicalis cgmcc 2.3739 by broth microdilution method; summary of the method: as §1
Aspergillus fumigatus = assay: Antifungal activity against Aspergillus fumigatus GIM 3.524 by broth microdilution method; summary of the method: as §1

| MIC (Candida albicans [1]) [µg/mL] | MIC (Candida albicans [2]) [µg/mL] | MIC (Cryptococcus neoformans) [µg/mL] | MIC (Candida tropicalis) [µg/mL] | MIC (Aspergillus fumigatus) [µg/mL] | Compound |
| --- | --- | --- | --- | --- | --- |
| > 16 | > 16 | > 16 | > 16 | > 16 | CC(C)OC(=O)[C@H](Cn1ccnc1)NC(=O)c1csc(-c2ccccc2)n1 |
| 4 (≈ 10.1 µM) | 2 (≈ 5.03 µM) | > 16 | 0.125 (≈ 0.314 µM) | > 16 | CC(C)COC(=O)[C@H](Cn1ccnc1)NC(=O)c1ccc(-c2ccccc2)s1 |
| > 16 | > 16 | > 16 | 4 (≈ 10.5 µM) | > 16 | CC(C)COC(=O)[C@H](Cn1ccnc1)NC(=O)c1coc(-c2ccccc2)n1 |
| > 16 | > 16 | > 16 | 4 (≈ 10.1 µM) | > 16 | Cc1cc(C(=O)N[C@@H](Cn2ccnc2)C(=O)OCC(C)C)nn1-c1ccccc1 |
| > 16 | > 16 | 2 (≈ 5.2 µM) | 0.0625 (≈ 0.163 µM) | > 16 | CC(C)OC(=O)[C@H](Cn1ccnc1)NC(=O)c1nc(-c2ccccc2)cs1 |
| 1 (≈ 2.64 µM) | 0.25 (≈ 0.659 µM) | 8 (≈ 21.1 µM) | 0.0625 (≈ 0.165 µM) | > 16 | CC(C)OC(=O)[C@H](Cn1ccnc1)NC(=O)c1cnc(-c2ccccc2)nc1 |
| 1 (≈ 2.42 µM) | 0.25 (≈ 0.606 µM) | 8 (≈ 19.4 µM) | 0.125 (≈ 0.303 µM) | > 16 | Cc1nc(-c2ccccc2)sc1C(=O)N[C@@H](Cn1ccnc1)C(=O)OCC(C)C |
